UPR CHOP act: activators of apoptotic arm of unfolded protein response (CHOP). 330,000 compounds, 0.34% hits. CHO-CHOP luciferase reporter, UPR activation, luminescence; percent of tunicamycin response over DMSO baseline. activation, % at 10 µM. AID 449763;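 active = at 10 µM dose, activation of 40% or more, normalized to positive control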;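 note: 100% = tunicamycin at 10 µg/mL and 0% = DMSO alone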
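Assay system: CHO cells with stable CHOP pathway luciferase reporter; Buffer or medium: F12 plus 10% serum; Times: 16-18 h cell attachment, then 6 h compound exposure, 37 °C; Signal: luciferase luminescence; Read-out basis: percent activation relative to tunicamycin control; Control set: tunicamycin high control, DMSO low control.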
CHOP inh: inhibitors of CHOP induction in ER stress response; CHO-K1 CHOP-promoter luciferase, tunicamycin-induced, 15-18 h; AID 2732; inhibition, % at 10 µM; 220,000 compounds, 3.8% hits;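 active = compounds that reduced the stress-induced luciferase reporter signal by more than about 70% of percent inhibition, limit read from the data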;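 note: 0% = tunicamycin plus vehicle and 100% = wells without tunicamycin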
TLR9-MyD88 block: TLR9-MyD88 interaction inhibition | 340,000 compounds, 0.21% hits | CHO BLA complementation TLR9-MyD88, CCF4 FRET ratio | AID 504734 | inhibition, % at 4.98 µM;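 active = inhibition above the mean over all tested compounds plus 3 SD, cut at about 21% in these data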;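 note: 0% = DMSO only wells and 100% = clavulanate BLA inhibitor control wells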
Target sequence (Q99836 whole entry, looked up): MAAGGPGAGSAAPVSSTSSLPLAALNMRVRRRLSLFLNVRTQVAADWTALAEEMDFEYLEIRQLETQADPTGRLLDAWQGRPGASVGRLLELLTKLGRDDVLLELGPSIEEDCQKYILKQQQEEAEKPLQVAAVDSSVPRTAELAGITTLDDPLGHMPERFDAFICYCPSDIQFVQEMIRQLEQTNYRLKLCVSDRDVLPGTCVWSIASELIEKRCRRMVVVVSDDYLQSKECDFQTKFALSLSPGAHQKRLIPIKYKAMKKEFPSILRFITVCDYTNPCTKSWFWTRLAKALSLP
Target sequence (Q9NR96 whole entry, looked up): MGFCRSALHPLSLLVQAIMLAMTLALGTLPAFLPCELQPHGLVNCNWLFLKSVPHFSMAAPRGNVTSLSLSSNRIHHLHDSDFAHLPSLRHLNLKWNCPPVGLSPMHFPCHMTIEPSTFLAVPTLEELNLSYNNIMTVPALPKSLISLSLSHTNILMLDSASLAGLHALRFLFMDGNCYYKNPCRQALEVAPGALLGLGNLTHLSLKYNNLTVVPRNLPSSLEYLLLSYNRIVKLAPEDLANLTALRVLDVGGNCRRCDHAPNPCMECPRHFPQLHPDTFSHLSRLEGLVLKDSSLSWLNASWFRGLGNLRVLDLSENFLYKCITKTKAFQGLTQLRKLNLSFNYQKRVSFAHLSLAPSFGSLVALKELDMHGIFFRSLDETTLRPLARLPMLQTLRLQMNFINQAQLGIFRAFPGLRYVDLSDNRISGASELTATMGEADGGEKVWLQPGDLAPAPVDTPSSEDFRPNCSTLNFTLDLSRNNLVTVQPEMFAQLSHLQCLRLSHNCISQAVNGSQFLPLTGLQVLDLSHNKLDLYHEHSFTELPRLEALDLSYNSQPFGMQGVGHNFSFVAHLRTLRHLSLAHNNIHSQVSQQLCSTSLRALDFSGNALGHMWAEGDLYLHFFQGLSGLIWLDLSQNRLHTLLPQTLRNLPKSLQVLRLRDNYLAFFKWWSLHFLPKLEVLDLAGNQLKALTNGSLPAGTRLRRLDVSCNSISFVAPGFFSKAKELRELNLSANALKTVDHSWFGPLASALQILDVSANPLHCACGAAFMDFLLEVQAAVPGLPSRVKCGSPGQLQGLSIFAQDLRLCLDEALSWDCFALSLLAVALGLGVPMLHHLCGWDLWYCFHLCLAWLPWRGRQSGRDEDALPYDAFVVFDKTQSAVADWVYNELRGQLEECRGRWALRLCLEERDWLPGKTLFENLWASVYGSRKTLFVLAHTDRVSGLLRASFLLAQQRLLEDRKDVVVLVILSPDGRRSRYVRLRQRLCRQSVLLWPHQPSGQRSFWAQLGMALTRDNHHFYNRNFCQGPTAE
TLR4-MyD88 BLA: inhibitors of human TLR4-MyD88 binding; O00206+Q99836; HeLa CL3-4 TLR4/MyD88 BLA complementation, FRET ratio; inhibition, % at 8.4 µM; 200,000 compounds, 0.18% hits; AID 861; in the data active = inhibition above about 25%;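 note: 0% = vehicle and 100% = reference inhibitor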
XBP1 UPR activ: adaptive UPR (XBP1) activation | CHO-XBP1 luciferase reporter, IRE1-XBP1 UPR activation, luminescence; percent of tunicamycin response, DMSO as zero | activation, % at 20 µM | 330,000 compounds, 0.33% hits | AID 463104;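 active = versus positive control, 20 µM dose yields 30% or more activation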;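 note: 100% = tunicamycin at 10 µg/mL and 0% = DMSO only wells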
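incubation = overnight seeding at 37 °C, 6 h compound treatment at 37 °C | assay system = CHO-XBP1 cells stably carrying IRE1-XBP1-driven luciferase reporter | input = 1000 cells per well | detection = luciferase luminescence | dosing = single point, 20 µM final compound, 1% DMSO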
NOD2 RIPK2 PPI: blocks binding of human NOD2 to RIPK2. CHO BLA complementation NOD2-RIPK2, CCF4 ratio. inhibition, % at 4.98 µM. 360,000 compounds, 0.38% hits. AID 624267; in the data active = inhibition above about 21%;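 note: 0% = vehicle only and 100% = reference blocker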
TLR4 MyD88 cnf: confirmation of human TLR4-MyD88 binding inhibitors; inhibition, % at 8.4 µM; shares compounds with TLR4-MyD88 BLA; HeLa CL3-4 BLA complementation, CCF4 FRET ratio; 350 compounds, 50% hits;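 active = mean inhibition across three repeat runs above about 25% carried over from the earlier screen, limit read from the data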;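 note: plate controls were DMSO only for no effect and clavulanic acid blocking BLA at full dose for full effect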
BLA inh HeLa: counter-screen for TLR4-MyD88 inhibitors: beta-lactamase reporter inhibitors | shares compounds with TLR4-MyD88 BLA | HeLa BLA reporter, CCF4 FRET ratio | inhibition, % at 8.4 µM | 350 compounds, 63% hits | AID 1237;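 active = mean inhibition over three repeats above about 26% taken from the earlier screen, limit read from the data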;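 note: HeLa cells stably expressing beta-lactamase reporter as counterscreen for TLR4-MyD88 inhibitors; 0% = DMSO and 100% = clavulanic acid full inhibition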
* hit, by the source's call; x = no result given. This is one part of a sample in which hits are shown more often than they occur.

SMILES | UPR CHOP act | CHOP inh | TLR9-MyD88 block | TLR4-MyD88 BLA | XBP1 UPR activ | NOD2 RIPK2 PPI | others
c1ccc(Nc2nc(-c3ccccn3)cs2)cc1 | 4 | -99 | 3 | 4 | 1 | 1
COc1ccc(C(=O)NCCNc2nc3c(C)cccc3cc2C#N)cc1 | 1 | x | -13 | x | 2 | -1
COc1ccc(CC(=O)OCC(=O)Nc2ccc3[nH]c(=O)[nH]c3c2)cc1OC | x | x | 3 | x | x | -2
COc1ccccc1N1CCN(/N=C/c2cccc(Cl)c2)CC1 | 5 | x | 1 | x | -2 | 5
CC(=O)Oc1cccc(/C=C2\C=C(c3ccc(C)cc3)OC2=O)c1 | 0 | 9 | -3 | -10 | 2 | -8
Cc1ccccc1OCC(=O)N/N=C/c1cc2ccccc2nc1Cl | 0 | 32 | -8 | 6 | 2 | -15
Cc1cc2cc(C(c3nnnn3CC3CCCO3)N3CCCc4ccccc43)c(=O)[nH]c2cc1C (configuration not stated) | x | 41 | 1 | 1 | x | -4
O=S(=O)(Nc1ccccc1)c1ccc(F)cc1 | 1 | -15 | -1 | 5 | 1 | 0
Clc1ncnc2c1oc1ccccc12 | 4 | -33 | -9 | 33* | 2 | -11 | TLR4 MyD88 cnf=37*;BLA inh HeLa=15
Cn1c(=S)oc2ccccc21 | 2 | 7 | -6 | x | -1 | 0
COc1cc(S(=O)(=O)Nc2ccccc2)ccc1N=Cc1c(C)[nH]n(-c2ccc(C)cc2)c1=O | 2 | 49 | x | -1 | 1 | x
N#Cc1cccc(NC(=O)CSc2ccc3c4c(cccc24)C(=O)c2ccccc2-3)c1 | x | -7 | 20 | 54* | x | 13 | TLR4 MyD88 cnf=36*;BLA inh HeLa=65*
Cc1ccccc1NC(=O)CCNS(=O)(=O)c1ccc2c(c1)CCC(=O)N2 | 1 | x | 3 | x | -5 | -5
CC(O)CN(Cc1cccc(Cl)c1)CC(C)O (configuration not stated) | 1 | -4 | 8 | 28* | 0 | -3 | TLR4 MyD88 cnf=-5;BLA inh HeLa=4
CCCCn1nc(-c2ccccc2)c2nc3ccccc3nc21 | -2 | 23 | x | 49* | -1 | x | TLR4 MyD88 cnf=47*;BLA inh HeLa=50*
CC1(C(=O)NCC2CC2)Cc2c(-c3ccccc3)ccnc2O1 (configuration not stated) | x | x | x | x | x | 1
NS(=O)(=O)c1ccc(NC(=S)N2CCN(Cc3ccc(Cl)c(Cl)c3)CC2)cc1 | -1 | 32 | x | -7 | -3 | -6
COc1ccc(CN2C(=O)CN(S(C)(=O)=O)CC2(C)C(=O)NC(C)C)cc1OC (configuration not stated) | x | x | x | x | x | -25
O=C(NCc1ccc2c(c1)OCO2)C1CC(=O)N(c2ccc(F)cc2)C1 (configuration not stated) | 0 | -3 | -7 | 25* | -1 | 2 | TLR4 MyD88 cnf=-8;BLA inh HeLa=7
O=S(=O)(CCN1CCCCC1)CCS(=O)(=O)CCN1CCCCC1 | x | x | -7 | x | x | -1
Cn1nc(-c2ccccc2)c2nc3ccccc3nc21 | -4 | 37 | 9 | 28* | 9 | 16 | TLR4 MyD88 cnf=22;BLA inh HeLa=44*
O=C(Nc1ccc(/C=C/c2nc3ccccc3o2)cc1)c1cccc(C(F)(F)F)c1 | 3 | 93* | 1 | 3 | 12 | 1
COc1cc2c3nnc(-c4ccc(F)cc4)c-3cn(Cc3cccc(F)c3)c2cc1OC | 1 | -39 | -5 | 26* | -1 | -9 | TLR4 MyD88 cnf=16;BLA inh HeLa=50*
CN(C)C=Nc1c(Br)cc(Br)c2nonc12 | -1 | 40 | 6 | 25* | 3 | -1 | TLR4 MyD88 cnf=21;BLA inh HeLa=35*
O=C(CCc1nc2ccccc2s1)NC1CCOC1=O (configuration not stated) | 0 | -6 | 12 | x | 2 | -5
SMILES | UPR CHOP act | CHOP inh | TLR9-MyD88 block | TLR4-MyD88 BLA | XBP1 UPR activ | NOD2 RIPK2 PPI | others
CCOc1ccc(Nc2ncnc3c2cnn3-c2ccccc2)cc1 | 7 | 101* | 13 | 17 | 3 | 7
CC1(C(=O)NS(=O)(=O)c2ccccc2)CCN1C(=O)Cc1ccc(Cl)cc1Cl (configuration not stated) | x | x | x | x | x | -2
CCOC(=O)c1c(NC(=O)c2cc(CC(C)C)on2)sc(C(C)=O)c1C | 5 | 13 | 4 | -4 | 1 | -1
COc1ccc(-c2nc(C#N)c(NCCN(C)C)o2)cc1 | 3 | -1 | -1 | 27* | -3 | 4 | TLR4 MyD88 cnf=-7;BLA inh HeLa=3
CC1=C(C#N)c2nc(N)c(C#N)c(C)c2/C1=C\c1ccc(C)cc1 | -11 | 98* | x | -7 | -6 | x
Cc1c(NC(=O)CSc2nnc(-c3cccc(Cl)c3)o2)c(=O)n(-c2ccccc2)n1C | -6 | 14 | -2 | 29* | 2 | -3 | TLR4 MyD88 cnf=1;BLA inh HeLa=4
O=C1N=c2ccccc2=C1c1sc(Nc2ccc(O)cc2)nc1O | x | -22 | -6 | 27* | x | -3 | TLR4 MyD88 cnf=2;BLA inh HeLa=6
CC1(C(=O)Nc2cccc3ncccc23)CCN1C(=O)Cc1ccc(-c2ccccc2)cc1 (configuration not stated) | x | x | x | x | x | 3
Cc1cccc(C)c1-c1ccc(CN2C(CC(C)C)C(=O)N(Cc3cn(CC4CCCCC4)nn3)CCS2(=O)=O)cc1 (configuration not stated) | x | x | 3 | x | x | 3
CCOC(=O)C1CCN(S(=O)(=O)c2ccc(Br)c(OCC)c2)CC1 | 1 | 88* | 1 | 4 | -1 | 3
O=C(Cn1ncc(Cl)c(Cl)c1=O)N1CCc2ccccc21 | x | 36 | 14 | 27* | x | 21 | TLR4 MyD88 cnf=24;BLA inh HeLa=5
O=C1CC(O)(C(F)F)Oc2ccc3ccccc3c21 (configuration not stated) | -2 | 37 | 1 | 3 | -2 | 8
CCCOC(=O)c1ccc(S(N)(=O)=O)o1 | 1 | 22 | 0 | 27* | -3 | -3 | TLR4 MyD88 cnf=-8;BLA inh HeLa=1
CCOc1ccc(N(CC(=O)Nc2ccc(F)c(F)c2)S(=O)(=O)c2c(C)noc2C)cc1 | 1 | 90* | 6 | 3 | -2 | -8
CN(C)c1ccc(C2CC(c3ccccc3)=Nc3nc(-c4ccccc4)cn32)cc1 (configuration not stated) | x | 17 | x | 25* | x | x | TLR4 MyD88 cnf=4;BLA inh HeLa=19
CCc1nc2ccc(C(=O)NCC3CCCCC3)cn2c1N(CCC(C)C)CCN(C)C | x | x | x | x | x | -6
CCCSc1ccc2nc(-c3ccccc3)cn2c1 | -8 | 86* | 2 | -9 | -9 | 2
COc1ccccc1-c1cc(C(F)(F)F)nc(S(=O)(=O)CCCC(=O)O)n1 | -2 | -33 | -8 | -5 | -4 | -2
OCc1ccccc1N=c1ssnc1Cl | 3 | 42 | x | 13 | -1 | x
C=CCNc1sc(C(=O)c2ccc(Br)s2)c(N)c1C#N | -1 | 16 | -3 | 37* | -3 | -3 | TLR4 MyD88 cnf=20;BLA inh HeLa=55*
